We go through 35 molecules from ChEMBL document CHEMBL4673223, “Synthesis, Biological, and Structural Explorations of New Zwitterionic Derivatives of 14- O-Methyloxymorphone, as Potent μ/δ Opioid Agonists and Peripherally Selective Antinociceptives” (J Med Chem, 2019).

The species named for one experiment is Rattus norvegicus. The experiment in a line: Selectivity index, ratio of Ki for displacement of [3H][Ile5,6]deltorphin II from delta opioid receptor in rat brain membranes to Ki for displacement of [3H]DAMGO from mu opioid receptor in rat brain membranes. In kind it is cell membranes. The method, boiled down:
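Rat brain membranes (cerebella removed; 0.3–0.5 mg protein) in 50 mM Tris-HCl, pH 7.4, were incubated 45 min at 35 °C with 1 nM [3H]DAMGO (MOR) or 0.5 nM [3H][Ile5,6]deltorphin II (DOR) plus varied test concentrations. Nonspecific binding was set with 10 μM naloxone. Samples were GF/C filtered, washed and scintillation counted. Ki was obtained by Cheng–Prusoff; duplicates, 3–4 experiments.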
On the technique in general: Loss of bound radioactivity is the signal in a displacement assay; it reports binding, not function.

In experiment [1] the target is Mu-type opioid receptor (Homo sapiens) (UniProt P35372). The experiment in a line: Agonist activity at human MOR expressed in CHO cell membranes incubated for 60 mins scintillation counting assay relative to DAMGO. Conditions: Cell membrane. The method, boiled down: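 CHO-hMOR or CHO-hKOR membranes (5–10 μg) were incubated 60 min at 25 °C in HEPES/MgCl2/NaCl buffer, pH 7.4, with 0.05 nM [35S]GTPγS, 10 μM GDP and varied test concentrations. Nonspecific binding was set with 10 μM GTPγS. Samples were filtered and scintillation counted. % stimulation was taken from concentration–response curves relative to the full agonist (DAMGO for MOR, U69,593 for KOR). Duplicates, 3–4 experiments.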
Sequence of Mu-type opioid receptor (Homo sapiens) (P35372 whole entry): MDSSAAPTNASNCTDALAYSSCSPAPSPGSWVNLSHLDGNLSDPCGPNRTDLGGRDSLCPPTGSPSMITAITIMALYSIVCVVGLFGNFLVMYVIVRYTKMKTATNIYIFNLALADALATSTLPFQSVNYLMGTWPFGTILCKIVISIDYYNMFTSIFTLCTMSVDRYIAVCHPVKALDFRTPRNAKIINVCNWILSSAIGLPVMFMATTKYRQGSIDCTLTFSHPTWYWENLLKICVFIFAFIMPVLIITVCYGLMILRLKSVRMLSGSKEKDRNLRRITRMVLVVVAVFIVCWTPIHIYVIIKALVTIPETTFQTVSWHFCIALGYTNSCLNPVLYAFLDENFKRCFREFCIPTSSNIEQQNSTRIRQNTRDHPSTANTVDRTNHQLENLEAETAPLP

The nature of experiment [2]: Selectivity index, ratio of Ki for displacement of [3H]U69,593 from kappa opioid receptor in guinea-pig brain membranes to Ki for displacement of [3H]DAMGO from mu opioid receptor in rat brain membranes. In kind it is cell membranes. The method, boiled down:
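Guinea-pig brain membranes (0.3–0.5 mg protein) in 50 mM Tris-HCl, pH 7.4, were incubated with 1 nM [3H]U69,593 for 30 min at 30 °C, with 10 μM naloxone defining nonspecific binding. MOR was measured on rat brain membranes with 1 nM [3H]DAMGO for 45 min at 35 °C. Samples were filtered and scintillation counted, and Ki was obtained by Cheng–Prusoff; duplicates, 3–4 experiments.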

Experiment [3] addresses Delta-type opioid receptor (Homo sapiens) (UniProt P41143). Description: Displacement of [3H]diprenorphine from human DOR expressed in CHO cell membranes incubated for 60 mins liquid scintillation counting assay. Conditions: Cell membrane, filed as agonist. The method, boiled down:
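Membranes from CHO cells expressing human DOR (15–20 μg) in 50 mM Tris-HCl, pH 7.4, were incubated with 0.2 nM [3H]diprenorphine and varied test concentrations for 60 min at 25 °C. Nonspecific binding was set with 1–10 μM unlabeled diprenorphine. Samples were GF/C filtered and scintillation counted.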

Another experiment concerns Mus musculus. Description: Antinociceptive activity in sc dosed CD1 mouse assessed as inhibition of the writhing response after 30 mins post dose by acetic acid-induced writhing assay. In kind it is functional. As to conditions: 0.5 h. In general terms: An intraperitoneal irritant provokes the stretching counted in writhing tests.

Active and inactive are the calls of the source. The calls are words filed in the database; no cut-off is given here.

Sequence of Delta-type opioid receptor (Homo sapiens) (P41143 whole entry): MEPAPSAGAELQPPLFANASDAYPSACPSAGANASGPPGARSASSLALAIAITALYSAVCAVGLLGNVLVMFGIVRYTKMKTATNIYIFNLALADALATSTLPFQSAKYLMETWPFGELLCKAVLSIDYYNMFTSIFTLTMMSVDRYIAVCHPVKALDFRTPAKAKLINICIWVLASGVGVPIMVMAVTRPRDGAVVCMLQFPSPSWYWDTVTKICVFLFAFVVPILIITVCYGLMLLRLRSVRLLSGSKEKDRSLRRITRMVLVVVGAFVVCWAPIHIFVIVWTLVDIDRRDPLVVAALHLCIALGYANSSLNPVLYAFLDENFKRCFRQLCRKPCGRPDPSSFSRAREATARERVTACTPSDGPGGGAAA

Turning to `CO[C@@]12CC[C@H](N[C@H](C(=O)N[C@@H](Cc3ccc(O)cc3)C(=O)O)C(C)C)[C@@H]3Oc4c(O)ccc5c4[C@@]31CCN(C)[C@@H]2C5`, the results for the Ratio Ki (in the experiment filed under Rattus norvegicus; in experiment [2]) were 1.5 and 84, respectively. The molecule also showed an Activity in experiment [1] (filed as partial agonist) of 84%. The outcome in experiment [3] was Active.
In the case of `CO[C@@]12CC[C@@H](N[C@@H](CC(N)=O)C(=O)O)[C@@H]3Oc4c(O)ccc5c4[C@@]31CCN(C)[C@@H]2C5`, the Ratio Ki in the experiment filed under Rattus norvegicus amounted to 1.8; in experiment [2], 82. Moreover, in experiment [3], the outcome was Active.
One may read the ED50 as the dose at which the effect has come halfway, by size or by number of responders. For `CO[C@@]12CC[C@H](N[C@@H](CC(N)=O)C(=O)O)[C@@H]3Oc4c(O)ccc5c4[C@@]31CCN(C)[C@@H]2C5`, the Ratio Ki in the experiment filed under Rattus norvegicus amounted to 2.9; in experiment [2] it was 63. For the same molecule, in experiment [3], the outcome was Active. Further, the ED50 with Mus musculus turned out to be 0.0152 mg/kg.
As for `CO[C@@]12CC[C@@H](N[C@H](C(=O)N[C@@H](Cc3ccc(O)cc3)C(=O)O)C(C)C)[C@@H]3Oc4c(O)ccc5c4[C@@]31CCN(C)[C@@H]2C5`, in the experiment filed under Rattus norvegicus, the Ratio Ki was 3.1. The Activity in experiment [1] (filed as partial agonist) came out at 73%. For the same molecule, the result in experiment [3] was Active.
Regarding `CO[C@@]12CC[C@@H](NCCCC(=O)O)[C@@H]3Oc4c(O)ccc5c4[C@@]31CCN(C)[C@@H]2C5`, the Ratio Ki in the experiment listed under Rattus norvegicus was 4.7. In addition, the result in experiment [3] was Active.
As for `CN1CC[C@]23c4c5ccc(O)c4O[C@H]2[C@@H](O)C=C[C@H]3[C@H]1C5` [MORPHINE], in the experiment on Mus musculus, the ED50 was 0.437 mg/kg.
As for `CO[C@@]12CC[C@H](N[C@@H](Cc3c[nH]c4ccccc34)C(=O)O)[C@@H]3Oc4c(O)ccc5c4[C@@]31CCN(C)[C@@H]2C5`, the Ratio Ki in the experiment filed under Rattus norvegicus was determined as 2.8; in experiment [2], 70. In addition, the outcome in experiment [3] was Active.
For the molecule `CO[C@@]12CC[C@@H](NCCC(=O)O)[C@@H]3Oc4c(O)ccc5c4[C@@]31CCN(C)[C@@H]2C5`, the Ratio Ki in the experiment filed under Rattus norvegicus amounted to 13; in experiment [2], 69. The Activity in experiment [1] (filed as agonist) turned out to be 78%. In addition, the outcome in experiment [3] was Active.
`CO[C@@]12CC[C@@H](N[C@@H](CCC(N)=O)C(=O)O)[C@@H]3Oc4c(O)ccc5c4[C@@]31CCN(C)[C@@H]2C5`: the Ratio Ki in the experiment filed under Rattus norvegicus was 2; in experiment [2], 117. Besides, the result in experiment [3] was Active.
Regarding `CC[C@H](N[C@H]1CC[C@@]2(OC)[C@H]3Cc4ccc(O)c5c4[C@@]2(CCN3C)[C@H]1O5)C(=O)O`, the Ratio Ki in experiment [2] amounted to 189. In addition, the outcome in experiment [3] was Active. Also, the median effective dose (ED50) in the experiment with Mus musculus was 0.0175 mg/kg.
On to `CO[C@@]12CC[C@H](N[C@@H](CO)C(=O)O)[C@@H]3Oc4c(O)ccc5c4[C@@]31CCN(C)[C@@H]2C5`, for which the Ratio Ki came out at 2.4 in the experiment filed under Rattus norvegicus and 89 in experiment [2]. In addition, the outcome in experiment [3] was Active.
The like results for `CO[C@@]12CC[C@@H](N[C@@H](CCC(=O)O)C(=O)O)[C@@H]3Oc4c(O)ccc5c4[C@@]31CCN(C)[C@@H]2C5` were, in that order, 0.7, 108 and “Active”.
For `CO[C@@]12CC[C@H](N[C@@H](CCCCN)C(=O)O)[C@@H]3Oc4c(O)ccc5c4[C@@]31CCN(C)[C@@H]2C5` the same measures were 6.7, 66 and “Active”.
Take `CO[C@@]12CC[C@H](N[C@@H](CCC(N)=O)C(=O)O)[C@@H]3Oc4c(O)ccc5c4[C@@]31CCN(C)[C@@H]2C5`: the Ratio Ki in the experiment filed under Rattus norvegicus was 1.6; in experiment [2], 108. The outcome in experiment [3] was Active.
`CO[C@@]12CC[C@@H](N[C@@H](C(=O)O)C(C)C)[C@@H]3Oc4c(O)ccc5c4[C@@]31CCN(C)[C@@H]2C5`: the Ratio Ki in the experiment listed under Rattus norvegicus amounted to 1.6; in experiment [2], 156. Further, the result in experiment [3] was Active. The 50% effective dose (ED50) in the experiment on Mus musculus stood at 0.014 mg/kg.
For the molecule `CN1CC[C@]23c4c5ccc(O)c4O[C@H]2[C@@H](NCC(=O)O)CC[C@@]3(OCCCc2ccccc2)[C@H]1C5`, the result in experiment [3] was Active.
Consider `CO[C@@]12CC[C@H](N[C@H](C(=O)O)C(C)C)[C@@H]3Oc4c(O)ccc5c4[C@@]31CCN(C)[C@@H]2C5`, for which the Ratio Ki in the experiment listed under Rattus norvegicus is 1.2; in experiment [2] it was 103. In experiment [3], the result was Active.
With `CO[C@@]12CC[C@H](NCC(=O)O)[C@@H]3Oc4c(O)ccc5c4[C@@]31CCN(C)[C@@H]2C5`, the outcome in experiment [3] was Active.
The same measure, in the same setting: with `CN1CC[C@]23c4c5ccc(O)c4O[C@H]2[C@H](NCC(=O)O)CC[C@@]3(OCCCc2ccccc2)[C@H]1C5` the entry was “Active”.
For `CO[C@@]12CC[C@@H](N[C@@H](CO)C(=O)O)[C@@H]3Oc4c(O)ccc5c4[C@@]31CCN(C)[C@@H]2C5`, the Ratio Ki in the experiment listed under Rattus norvegicus was 2.5; in experiment [2] it was 71. For the same molecule, in experiment [3], the outcome was Active.
Take `CO[C@@]12CC[C@H](N[C@H](Cc3ccccc3)C(=O)O)[C@@H]3Oc4c(O)ccc5c4[C@@]31CCN(C)[C@@H]2C5`: the Ratio Ki in the experiment listed under Rattus norvegicus was determined as 6; in experiment [2] it was 125. Besides, the outcome in experiment [3] was Active. Further, the ED50 with Mus musculus amounted to 0.0181 mg/kg.
As to `CO[C@@]12CCC(N[C@@H](CCC(=O)O)C(=O)O)[C@@H]3Oc4c(O)ccc5c4[C@@]31CCN(C)[C@@H]2C5` (single isomer, unassigned), the Ratio Ki in the experiment filed under Rattus norvegicus was 6.2; in experiment [2], 60. Moreover, the outcome in experiment [3] was Active.
Regarding `CO[C@@]12CC[C@@H](N[C@H](C(=O)O)C(C)C)[C@@H]3Oc4c(O)ccc5c4[C@@]31CCN(C)[C@@H]2C5`, the figures for the Ratio Ki (in the experiment listed under Rattus norvegicus; in experiment [2]) were 1.2 and 100, respectively. The same molecule displayed an Activity in experiment [1] (filed as agonist) of 84%. For the same molecule, the result in experiment [3] was Active.
Regarding `CO[C@@]12CC[C@H](NCCC(=O)O)[C@@H]3Oc4c(O)ccc5c4[C@@]31CCN(C)[C@@H]2C5`, the Ratio Ki in the experiment listed under Rattus norvegicus was determined as 46; in experiment [2], 140. Besides, the result in experiment [3] was Active.
For `CO[C@@]12CC[C@@H](N[C@H](Cc3ccccc3)C(=O)O)[C@@H]3Oc4c(O)ccc5c4[C@@]31CCN(C)[C@@H]2C5`, the values for the Ratio Ki (in the experiment listed under Rattus norvegicus; in experiment [2]) were 0.9 and 109, respectively. Further, the Activity in experiment [1] (filed as agonist) stood at 78%. For the same molecule, the result in experiment [3] was Active.
Regarding `CO[C@@]12CC[C@H](N[C@@H](C(=O)O)C(C)C)[C@@H]3Oc4c(O)ccc5c4[C@@]31CCN(C)[C@@H]2C5`, the results for the Ratio Ki (in the experiment filed under Rattus norvegicus; in experiment [2]) were 1.1 and 119, respectively. The result in experiment [3] was Active.
The like results for `CO[C@@]12CC[C@@H](N[C@@H](Cc3ccc(O)cc3)C(=O)O)[C@@H]3Oc4c(O)ccc5c4[C@@]31CCN(C)[C@@H]2C5` were, in that order, 1.2, 58 and “Active”.
For `CO[C@@]12CC[C@H](N[C@@H](CC(=O)O)C(=O)O)[C@@H]3Oc4c(O)ccc5c4[C@@]31CCN(C)[C@@H]2C5` the same measures were 11, 37 and “Active”.
For `CO[C@@]12CC[C@H](N[C@@H](Cc3ccc(O)cc3)C(=O)O)[C@@H]3Oc4c(O)ccc5c4[C@@]31CCN(C)[C@@H]2C5`, the Ratio Ki in the experiment listed under Rattus norvegicus is 2.6; in experiment [2] it was 48. Moreover, the result in experiment [3] was Active. The ED50 with Mus musculus turned out to be 0.0146 mg/kg.
Turning to `CO[C@@]12CCC(=O)[C@@H]3Oc4c(O)ccc5c4[C@@]31CCN(C)[C@@H]2C5`, in experiment [3], the outcome was Active.
As for `CO[C@@]12CC[C@@H](N[C@H](C)C(=O)O)[C@@H]3Oc4c(O)ccc5c4[C@@]31CCN(C)[C@@H]2C5`, the outcome in experiment [3] was Active.
Consider `CO[C@@]12CC[C@@H](N[C@@H](CC(=O)O)C(=O)O)[C@@H]3Oc4c(O)ccc5c4[C@@]31CCN(C)[C@@H]2C5`, for which the Ratio Ki in the experiment filed under Rattus norvegicus turned out to be 6.6; in experiment [2] it was 103. This molecule came in with an Activity in experiment [1] (filed as agonist) of 74%. In experiment [3], the outcome was Active.
For the molecule `CO[C@@]12CC[C@H](N[C@H](C)C(=O)O)[C@@H]3Oc4c(O)ccc5c4[C@@]31CCN(C)[C@@H]2C5`, the result in experiment [3] was Active.
For the molecule `CO[C@@]12CC[C@H](NCCCC(=O)O)[C@@H]3Oc4c(O)ccc5c4[C@@]31CCN(C)[C@@H]2C5`, the Ratio Ki was found to be 16 in the experiment filed under Rattus norvegicus and 59 in experiment [2]. Moreover, in experiment [3], the result was Active.
For `CO[C@@]12CC[C@H](N[C@H](C(=O)O)C3CCCCC3)[C@@H]3Oc4c(O)ccc5c4[C@@]31CCN(C)[C@@H]2C5` the same measures were 12, 144 and “Active”.
